ChEMBL document CHEMBL4043170, “1-Acetyl-5-phenyl-1H-pyrrol-3-ylacetate: An aldose reductase inhibitor for the treatment of diabetic nephropathy” (Bioorg Med Chem Lett, 2017)
Activity calls are given as the source filed them. The calls are words filed in the database; no cut-off is given here.

Experiments:
Rattus norvegicus [1] = experiment: Protection against […] in Wistar rat model assessed as reduction in glomerular mesangial hyperplasia at 40 to 160 mg/kg administered daily for 8 weeks measured after 8 weeks by hematoxylin/eosin dye-based analysis; format: functional, organism-based
Outline: (§1)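 Male Wistar rats (300±50 g), adapted under specific pathogen-free conditions with free access to food and water. STZ diabetic nephropathy counted if blood glucose ≥13.88 mM with raised urinary microalbumin. Groups: saline, untreated DN, 40, 80 or 160 mg/kg, and reference inhibitor 100 mg/kg. Dosed daily for eight weeks. Urine and blood sampled at weeks 2, 4, 6 and 8. Mean ± SD, n = 8.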

HBZY-1 [2] = experiment: Cytoprotective activity against HG-induced cell death in rat HBZY-1 cells assessed as […] by measuring early apoptotic cells at 0.3 uM by Annexin V-FITC/propidium iodide staining-based flow cytometric analysis (reference value: 8.13%); format: functional
Rattus norvegicus [3] = experiment: Antidiabetic activity in STZ-induced diabetic nephropathy Wistar rat model assessed as reduction in urinary microalbumin level at 40 to 160 mg/kg administered daily for 8 weeks measured up to 8 weeks by ELISA; format: functional, organism-based; outline: as §1
Rattus norvegicus [4] = experiment: Antidiabetic activity in STZ-induced diabetic nephropathy Wistar rat model assessed as reduction in blood glucose level at 40 to 160 mg/kg administered daily for 8 weeks measured up to 8 weeks by ELISA; format: functional, organism-based; outline: as §1
Rattus norvegicus [5] = experiment: Antidiabetic activity in STZ-induced diabetic nephropathy Wistar rat model assessed as increase in total antioxidant capacity at 40 to 160 mg/kg administered daily for 8 weeks measured up to 8 weeks by ELISA; format: functional, organism-based; outline: as §1
HBZY-1 [6] = experiment: Cytoprotective activity against HG-induced cell death in rat HBZY-1 cells at 0.9 uM after 24 to 96 hrs by MTT assay; format: functional, cell-based
HBZY-1 [7] = experiment: Downregulation of laminin levels in rat HBZY-1 cells at 0.3 to 0.9 uM by Western blot analysis; format: functional, cell-based
Rattus norvegicus [8] = experiment: Antidiabetic activity in STZ-induced diabetic nephropathy Wistar rat model assessed as decrease in laminin level at 40 to 160 mg/kg administered daily for 8 weeks measured up to 8 weeks by ELISA
HBZY-1 [9] = experiment: Cytoprotective activity against HG-induced cell death in rat HBZY-1 cells assessed as […] by measuring early apoptotic cells at 0.6 uM by Annexin V-FITC/propidium iodide staining-based flow cytometric analysis (reference value: 8.13%); format: functional
HBZY-1 [10] = experiment: Cytoprotective activity against HG-induced cell death in rat HBZY-1 cells assessed as […] at 0.3 to 0.9 uM by Hoechst staining-based analysis; format: functional
Outline: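 HBZY-1 rat mesangial cells grown in low-glucose DMEM (5.56 mM) with 10% FBS at 37°C and 5% CO2. Pretreated, then exposed to 33 mM glucose. 1×10^4 cells seeded per well, fixed in 70% ethanol for 20 min at room temperature, and stained with Hoechst for 5 min. Imaged by fluorescence microscopy at 400×.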

HBZY-1 [11] = experiment: Cytoprotective activity against HG-induced cell death in rat HBZY-1 cells assessed as increase in apoptosis by measuring late apoptotic cells at 0.6 uM by Annexin V-FITC/propidium iodide staining-based flow cytometric analysis (reference value: 18.81%); format: functional
HBZY-1 [12] = experiment: Cytoprotective activity against HG-induced cell death in rat HBZY-1 cells assessed as […] at 0.9 uM by Annexin V-FITC/propidium iodide staining-based flow cytometric analysis (reference value: 2.83); format: functional
HBZY-1 [13] = experiment: Cytoprotective activity against HG-induced cell death in rat HBZY-1 cells assessed as increase in apoptosis by measuring late apoptotic cells at 0.9 uM by Annexin V-FITC/propidium iodide staining-based flow cytometric analysis (reference value: 18.81%); format: functional
HBZY-1 [14] = experiment: Cytoprotective activity against HG-induced cell death in rat HBZY-1 cells assessed as […] at 0.3 uM by Annexin V-FITC/propidium iodide staining-based flow cytometric analysis (reference value: 2.83); format: functional
HBZY-1 [15] = experiment: Cytoprotective activity against HG-induced cell death in rat HBZY-1 cells assessed as […] at 0.6 uM by Annexin V-FITC/propidium iodide staining-based flow cytometric analysis (reference value: 2.83); format: functional
HBZY-1 [16] = experiment: Cytoprotective activity against HG-induced cell death in rat HBZY-1 cells at 0.3 to 0.9 uM after 24 to 96 hrs by MTT assay; format: functional, cell-based
[17] = target: Aldo-keto reductase family 1 member B1 (Rattus norvegicus, UniProt P07943); experiment: Inhibition of AR in Sprague-Dawley rat lens using DL-glyceraldehyde as substrate by spectrophotometric analysis
Outline: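 Inhibition is expressed relative to uninhibited enzyme activity, set as 100%. For the kinetic study, DL-glyceraldehyde was used at 0.083, 0.125, 0.25 and 1.0 mM. […] Results were analysed by Lineweaver-Burk double-reciprocal plots of 1/V against 1/S.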

Rattus norvegicus [18] = experiment: Antidiabetic activity in STZ-induced diabetic nephropathy Wistar rat model assessed as increase in total superoxide dismutase level at 40 to 160 mg/kg administered daily for 8 weeks measured up to 8 weeks by ELISA; format: functional, organism-based; outline: as §1
HBZY-1 [19] = experiment: Downregulation of collagen 4 levels in rat HBZY-1 cells at 0.3 to 0.9 uM by Western blot analysis; format: functional, cell-based
Rattus norvegicus [20] = experiment: Antidiabetic activity in STZ-induced diabetic nephropathy Wistar rat model assessed as increase in catalase level at 40 to 160 mg/kg administered daily for 8 weeks measured up to 8 weeks by ELISA; format: functional, organism-based; outline: as §1
Rattus norvegicus [21] = experiment: Antidiabetic activity in STZ-induced diabetic nephropathy Wistar rat model assessed as decrease in collagen 4 level at 40 to 160 mg/kg administered daily for 8 weeks measured up to 8 weeks by ELISA
HBZY-1 [22] = experiment: Cytoprotective activity against HG-induced cell death in rat HBZY-1 cells assessed as […] by measuring late apoptotic cells at 0.3 uM by Annexin V-FITC/propidium iodide staining-based flow cytometric analysis (reference value: 18.81%); format: functional
Rattus norvegicus [23] = experiment: Antidiabetic activity in STZ-induced diabetic nephropathy Wistar rat model assessed as increase in glutathione level at 40 to 160 mg/kg administered daily for 8 weeks measured up to 8 weeks by ELISA; format: functional, organism-based; outline: as §1
HBZY-1 [24] = experiment: Cytoprotective activity against HG-induced cell death in rat HBZY-1 cells assessed as […] by measuring early apoptotic cells at 0.9 uM by Annexin V-FITC/propidium iodide staining-based flow cytometric analysis (reference value: 8.13%); format: functional
[25] = target: Aldo-keto reductase family 1 member B1 (Homo sapiens) (UniProt P15121); experiment: Uncompetitive inhibition of recombinant human AR at 60 to 140 nM in presence of various concentrations of DL-glyceraldehyde by Lineweaver-Burk plot analysis
HBZY-1 [26] = experiment: Cytoprotective activity against HG-induced cell death in rat HBZY-1 cells assessed as […] by measuring early apoptotic cells at 10 uM by Annexin V-FITC/propidium iodide staining-based flow cytometric analysis (reference value: 8.13%); format: functional
HBZY-1 [27] = experiment: Cytoprotective activity against HG-induced cell death in rat HBZY-1 cells assessed as increase in apoptosis by measuring late apoptotic cells at 10 uM by Annexin V-FITC/propidium iodide staining-based flow cytometric analysis (reference value: 18.18%); format: functional

CC(=O)Oc1cc(-c2ccccc2)n(C(C)=O)c1
Activity (Rattus norvegicus [1]): Active
Activity (HBZY-1 [2]): 8.18%
Activity (Rattus norvegicus [3]): Active
Activity (Rattus norvegicus [4]): Active
Activity (Rattus norvegicus [5]): Active
Activity (HBZY-1 [6]): Active
Activity (HBZY-1 [7]): Active
Activity (Rattus norvegicus [8]): Active
Activity (HBZY-1 [9]): 5.66%
Activity (HBZY-1 [10]): Active
Activity (HBZY-1 [11]): 10.31%
fold change (FC) (HBZY-1 [12]): 1.93
Activity (HBZY-1 [13]): 8.45%
fold change (FC) (HBZY-1 [14]): 2.29
fold change (FC) (HBZY-1 [15]): 2.07
Activity (HBZY-1 [16]): Active
IC50 [17]: 22.3 nM
Activity (Rattus norvegicus [18]): Active
Activity (HBZY-1 [19]): Active
Activity (Rattus norvegicus [20]): Active
Activity (Rattus norvegicus [21]): Active
Activity (HBZY-1 [22]): 13.67%
Activity (Rattus norvegicus [23]): Active
Activity (HBZY-1 [24]): 9.97%
inhibition [25]: Active

CC(/C=C1\SC(=S)N(CC(=O)O)C1=O)=C\c1ccccc1
Activity (HBZY-1 [7]): Active
Activity (HBZY-1 [26]): 8.98%
Activity (HBZY-1 [27]): 8.31%
fold change (FC) (HBZY-1 [12]): 1.81
Activity (HBZY-1 [19]): Active
